Source: ChEMBL document CHEMBL3259575, “Evaluation of a large library of (thiazol-2-yl)hydrazones and analogues as histone acetyltransferase inhibitors: enzyme and cellular studies” (2014)
Active and inactive are the calls of the source. The rule behind the calls is not given here.

Legend:
U-937 [1] = test: Induction of apoptosis in human U937 cells at 100 uM after 30 hrs by FACS analysis relative to control relative to CPTH6; assay type: functional
U-937 [2] = test: Induction of human U937 cell differentiation assessed as CD11c expression at 100 uM after 30 hrs by propidium iodide-based flow cytometry relative to control; assay type: functional
How it was run: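 U937 cells treated 30 h, then stained 1 h at 4 °C in dark with PE-conjugated anti-CD11c (mouse IgG1-PE isotype for controls), washed, resuspended in PBS with propidium iodide; flow cytometry, CD11c-positive percentage after subtracting PI-positive dead cells, versus control.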

[3] = target: Histone acetyltransferase KAT2B (Homo sapiens) (UniProt Q92831); test: Inhibition of recombinant human PCAF catalytic domain (492 to 658 aa) using histone H3 at 100 uM after 1 hr by radiochemical assay in presence of [acetyl-3H]-acetyl coenzyme A
HCT-116 [4] = test: Induction of apoptosis in human HCT116 cells at 100 uM after 30 hrs by FACS analysis relative to control; assay type: functional
How it was run: (§1)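 Cells cultured at 37 °C, 5% CO2 in RPMI-1640 plus 10% heat-inactivated FBS and antibiotics; treated 30 h; apoptosis read by FACS as the pre-G1 population, compared with untreated control.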

U-937 [5] = test: Induction of apoptosis in human U937 cells at 100 uM after 30 hrs by FACS analysis relative to control; assay type: functional; how it was run: as §1
[6] = target: Histone acetyltransferase p300 (Homo sapiens) (UniProt Q09472); test: Inhibition of recombinant human p300 catalytic domain (1284 to 1673 aa) using histone H3 at 400 uM after 1 hr by radiochemical assay in presence of [acetyl-3H]-acetyl coenzyme A
U-937 [7] = test: Induction of apoptosis in human U937 cells at 100 uM after 30 hrs by FACS analysis relative to control in presence of CPTH6; assay type: functional, cell-based
[8] = target: Histone acetyltransferase p300 (Homo sapiens) (UniProt Q09472); test: Inhibition of recombinant human p300 catalytic domain (1284 to 1673 aa) using histone H3 at 200 uM after 1 hr by radiochemical assay in presence of [acetyl-3H]-acetyl coenzyme A
[9] = target: Histone acetyltransferase p300 (Homo sapiens) (UniProt Q09472); test: Inhibition of recombinant human p300 catalytic domain (1284 to 1673 aa) using histone H3 at 100 uM after 1 hr by radiochemical assay in presence of [acetyl-3H]-acetyl coenzyme A
U-937 [10] = test: Cell cycle arrest in human U937 cells assessed as reduction in cells at S phase at 100 uM after 30 hrs by propidium iodide-based flow cytometry relative to control; assay type: functional
How it was run: (§2)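 Cells kept at 37 °C, 5% CO2 in RPMI-1640 with 10% heat-inactivated FBS, penicillin, streptomycin, L-glutamine, amphotericin B; plated at 2 × 10^5 cells/mL, exposed 30 h, then suspended in PBS with 0.1% sodium citrate, 0.1% NP40 and propidium iodide; 30 min room temperature in dark; flow cytometry, cell-cycle phase distribution versus untreated control.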

U-937 [11] = test: Cell cycle arrest at G1 phase in human U937 cells at 100 uM after 30 hrs by propidium iodide-based flow cytometry relative to control; assay type: functional; how it was run: as §2
HCT-116 [12] = test: Cell cycle arrest at G1 phase in human HCT116 cells at 100 uM after 30 hrs by propidium iodide-based flow cytometry relative to control; assay type: functional; how it was run: as §2

Chain of Histone acetyltransferase KAT2B (Homo sapiens) (Q92831 whole entry, looked up, the tested form may be a part): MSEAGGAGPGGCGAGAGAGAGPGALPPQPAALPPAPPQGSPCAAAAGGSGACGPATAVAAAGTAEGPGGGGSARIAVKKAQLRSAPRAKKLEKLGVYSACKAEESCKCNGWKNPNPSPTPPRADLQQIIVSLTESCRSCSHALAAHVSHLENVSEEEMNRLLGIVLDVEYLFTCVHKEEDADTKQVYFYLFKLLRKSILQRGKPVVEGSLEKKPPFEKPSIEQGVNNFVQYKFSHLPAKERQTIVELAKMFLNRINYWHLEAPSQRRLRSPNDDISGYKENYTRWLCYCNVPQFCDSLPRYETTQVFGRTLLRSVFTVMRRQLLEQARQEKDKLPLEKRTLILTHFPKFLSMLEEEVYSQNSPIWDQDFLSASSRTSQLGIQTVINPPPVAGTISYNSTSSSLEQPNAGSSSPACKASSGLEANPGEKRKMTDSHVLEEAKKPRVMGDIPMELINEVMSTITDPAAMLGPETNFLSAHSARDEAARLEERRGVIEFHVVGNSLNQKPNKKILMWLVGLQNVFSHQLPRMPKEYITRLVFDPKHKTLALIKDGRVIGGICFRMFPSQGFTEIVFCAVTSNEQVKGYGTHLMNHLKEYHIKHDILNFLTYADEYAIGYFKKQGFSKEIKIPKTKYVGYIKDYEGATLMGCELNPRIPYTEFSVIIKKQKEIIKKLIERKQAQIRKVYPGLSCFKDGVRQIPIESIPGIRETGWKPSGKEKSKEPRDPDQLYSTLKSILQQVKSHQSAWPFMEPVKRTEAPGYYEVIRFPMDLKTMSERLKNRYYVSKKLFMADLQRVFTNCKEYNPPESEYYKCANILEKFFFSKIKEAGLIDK
Chain of Histone acetyltransferase p300 (Homo sapiens) (Q09472 whole entry, the tested form may be a part): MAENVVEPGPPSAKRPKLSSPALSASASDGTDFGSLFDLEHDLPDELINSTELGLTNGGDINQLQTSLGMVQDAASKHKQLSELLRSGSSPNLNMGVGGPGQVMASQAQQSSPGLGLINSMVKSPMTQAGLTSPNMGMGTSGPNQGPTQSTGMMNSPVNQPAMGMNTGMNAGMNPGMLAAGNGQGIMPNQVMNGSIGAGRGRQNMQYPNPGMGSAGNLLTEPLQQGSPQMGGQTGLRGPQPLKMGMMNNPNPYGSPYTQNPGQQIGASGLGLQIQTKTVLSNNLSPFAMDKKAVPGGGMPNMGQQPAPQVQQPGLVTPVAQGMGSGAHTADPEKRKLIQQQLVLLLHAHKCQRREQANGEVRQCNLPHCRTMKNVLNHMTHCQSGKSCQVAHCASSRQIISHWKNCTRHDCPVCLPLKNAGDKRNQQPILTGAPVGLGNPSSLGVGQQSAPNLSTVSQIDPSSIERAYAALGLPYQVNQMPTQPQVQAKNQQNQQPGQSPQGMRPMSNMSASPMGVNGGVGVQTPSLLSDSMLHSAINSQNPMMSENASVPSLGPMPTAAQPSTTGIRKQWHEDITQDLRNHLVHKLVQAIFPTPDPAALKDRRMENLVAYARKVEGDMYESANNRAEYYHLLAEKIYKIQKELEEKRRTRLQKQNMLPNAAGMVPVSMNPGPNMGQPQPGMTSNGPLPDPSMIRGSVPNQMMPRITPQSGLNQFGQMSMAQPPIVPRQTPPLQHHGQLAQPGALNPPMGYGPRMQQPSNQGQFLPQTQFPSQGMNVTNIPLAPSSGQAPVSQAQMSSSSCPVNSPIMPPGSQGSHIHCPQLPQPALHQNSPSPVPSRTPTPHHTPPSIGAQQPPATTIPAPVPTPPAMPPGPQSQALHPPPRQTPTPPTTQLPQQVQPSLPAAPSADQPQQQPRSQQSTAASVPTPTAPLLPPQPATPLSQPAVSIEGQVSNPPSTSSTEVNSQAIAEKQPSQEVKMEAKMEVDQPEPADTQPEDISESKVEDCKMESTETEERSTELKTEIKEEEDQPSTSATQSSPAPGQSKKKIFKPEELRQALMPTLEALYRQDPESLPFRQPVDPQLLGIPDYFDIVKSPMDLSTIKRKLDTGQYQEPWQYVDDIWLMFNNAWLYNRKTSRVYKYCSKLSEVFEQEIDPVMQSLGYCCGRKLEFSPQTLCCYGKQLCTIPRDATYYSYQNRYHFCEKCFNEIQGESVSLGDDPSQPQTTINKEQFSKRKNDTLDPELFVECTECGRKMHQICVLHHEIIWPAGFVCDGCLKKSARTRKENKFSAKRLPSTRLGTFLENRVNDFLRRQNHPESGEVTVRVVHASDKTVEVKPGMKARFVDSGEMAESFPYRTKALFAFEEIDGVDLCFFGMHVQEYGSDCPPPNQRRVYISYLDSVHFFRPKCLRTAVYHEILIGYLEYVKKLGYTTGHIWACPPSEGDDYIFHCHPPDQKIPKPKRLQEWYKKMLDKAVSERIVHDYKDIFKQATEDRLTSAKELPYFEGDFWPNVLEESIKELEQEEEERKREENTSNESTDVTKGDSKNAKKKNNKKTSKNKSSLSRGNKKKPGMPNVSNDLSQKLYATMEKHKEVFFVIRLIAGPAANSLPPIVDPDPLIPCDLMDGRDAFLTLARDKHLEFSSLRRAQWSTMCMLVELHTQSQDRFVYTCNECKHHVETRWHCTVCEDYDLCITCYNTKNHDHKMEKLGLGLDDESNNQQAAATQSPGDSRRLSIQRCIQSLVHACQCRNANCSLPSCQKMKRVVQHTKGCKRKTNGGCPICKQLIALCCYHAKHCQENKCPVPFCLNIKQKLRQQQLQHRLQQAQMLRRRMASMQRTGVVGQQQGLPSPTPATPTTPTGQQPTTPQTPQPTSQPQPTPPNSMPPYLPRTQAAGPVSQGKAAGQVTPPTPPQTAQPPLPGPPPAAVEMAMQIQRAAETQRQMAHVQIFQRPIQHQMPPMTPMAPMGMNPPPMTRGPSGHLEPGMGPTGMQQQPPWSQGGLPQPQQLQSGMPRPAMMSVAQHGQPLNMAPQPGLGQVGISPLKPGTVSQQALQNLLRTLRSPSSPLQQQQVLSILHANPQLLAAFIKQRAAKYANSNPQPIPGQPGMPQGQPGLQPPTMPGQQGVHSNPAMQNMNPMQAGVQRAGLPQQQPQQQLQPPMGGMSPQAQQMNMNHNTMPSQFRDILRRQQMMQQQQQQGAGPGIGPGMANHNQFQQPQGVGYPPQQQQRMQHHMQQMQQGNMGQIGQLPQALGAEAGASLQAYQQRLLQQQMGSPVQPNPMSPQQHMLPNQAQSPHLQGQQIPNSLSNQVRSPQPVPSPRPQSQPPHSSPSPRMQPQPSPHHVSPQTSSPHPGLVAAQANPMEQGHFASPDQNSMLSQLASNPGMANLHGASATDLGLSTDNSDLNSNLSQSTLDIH

inhibition [3] [%]	inhibition [6] [%]	inhibition [8] [%]	inhibition [9] [%]	Compound	fold change (FC) (U-937 [1])	Activity (U-937 [2])	Activity (HCT-116 [4]) [%]	Activity (U-937 [5]) [%]	Activity (U-937 [7])	Activity (U-937 [10])	Activity (U-937 [11])	Activity (HCT-116 [12])
11	97	86	62	C/C(=N/Nc1nc(-c2ccc(Cl)cc2)cs1)c1cc2ccccc2oc1=O	1.5	Active	10	44	Active			
13	69	52	41	CC1CC/C(=N/Nc2nc(-c3cc4ccccc4oc3=O)cs2)C1 (stereo not drawn)								Active
12	91	62	35	Fc1ccc(-c2csc(NN=C3CCCC3)n2)cc1	1.5	Active	10	44	Active	Active	Active	Active

Continued, compound first:

Compound	inhibition [3] [%]	inhibition [6] [%]	inhibition [8] [%]	inhibition [9] [%]	fold change (FC) (U-937 [1])	Activity (U-937 [2])	Activity (HCT-116 [4]) [%]	Activity (U-937 [5]) [%]	Activity (U-937 [7])	Activity (U-937 [10])	Activity (U-937 [11])	Activity (HCT-116 [12])
C/C(=N/Nc1nc(-c2ccc(Cl)cc2)cs1)c1ccccn1	10	87	69	51		Active				Active	Active	
CC(C)=NNc1nc(-c2cccc([N+](=O)[O-])c2)cs1	7	76	54	33			10					Active
Clc1ccc(-c2csc(N/N=C\c3c[nH]c4ccccc34)n2)cc1	0	97	79	61	1.5	Active	10	44	Active			
